How the values were obtained:
[1] = target: T1, Bifunctional dihydrofolate reductase-thymidylate synthase (Plasmodium falciparum K1, UniProt P13922, A16V/S108T); assay: Inhibition constant (Ki mut) against A16V+S108T Mutant DHFRs of Plasmodium falciparum
[2] = target: Bifunctional dihydrofolate reductase-thymidylate synthase (Plasmodium falciparum K1) (UniProt P13922); assay: Evaluated for activity of compound relative to Cycloguanil
Plasmodium falciparum [3] = assay: (§1) Growth inhibition (IC50) against Plasmodium falciparum wild-type TM4/8.2; type: functional, organism-based
Procedure, shortened: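 TM4/8.2 clone (wild-type DHFR) grown in human erythrocytes, RPMI 1640 with 25 mM HEPES pH 7.4, 0.2% NaHCO3, gentamicin, 10% human serum, 37 °C, 3% CO2. Drug from DMSO (final 0.1%), 1.5% cell suspension at 1-2% parasitemia; [3H]-hypoxanthine added after 24 h, a further 18-24 h incubation. IC50 from sigmoidal incorporation-versus-concentration curve.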

Plasmodium falciparum [4] = assay: Inhibition of Plasmodium falciparum T9/94 mutant; type: functional, organism-based
Procedure, shortened: (§2)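 Parasites kept in human erythrocytes in RPMI 1640 with 25 mM HEPES pH 7.4, 0.2% NaHCO3, gentamicin and 10% human serum, at 37 °C under 3% CO2. Clones used were TM4/8.2 (wild-type DHFR) and T9/94 RC17 (A16V+S108T). Drug dilutions were made from DMSO stocks, final DMSO 0.1%, and added to a 1.5% cell suspension at 1-2% parasitemia. After 24 h, 0.25 µCi [3H]-hypoxanthine was added for a further 18-24 h, then scintillation counting. IC50 taken from a sigmoidal curve.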

[5] = target: Bifunctional dihydrofolate reductase-thymidylate synthase (Plasmodium falciparum K1) (UniProt P13922); assay: Evaluated for activity of relative to Cycloguanil
[6] = target: Bifunctional dihydrofolate reductase-thymidylate synthase (Plasmodium falciparum K1) (UniProt P13922); assay: Selectivity ratio of growth inhibition against Plasmodium falciparum TM4/8.2(wild-type) and T9/94(mutant); type: functional
[7] = target: Bifunctional dihydrofolate reductase-thymidylate synthase (Plasmodium falciparum K1) (UniProt P13922); assay: Ratio of inhibitory constant of mutant by wild-type DHFRs of Plasmodium falciparum
[8] = target: T1, Bifunctional dihydrofolate reductase-thymidylate synthase; assay: Evaluated for inhibition constant (Ki mut) against A16V+S108T Mutant dihydrofolate reductase of Plasmodium falciparum
Plasmodium falciparum [9] = assay: Growth inhibition IC50 against Plasmodium falciparum mutant T9/94; type: functional, organism-based; procedure, shortened: as §2
[10] = Selectivity ratio of growth inhibition values of wild-type (TM4/8.2) and mutant (T9/94) clones of Plasmodium falciparum
Procedure, shortened: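 Clones TM4/8.2 (wild-type DHFR) and T9/94 RC17 (A16V+S108T) grown in human erythrocytes in RPMI 1640 with 25 mM HEPES pH 7.4 and 10% human serum, 37 °C, 3% CO2. 1.5% cell suspension at 1-2% parasitemia with drug in 0.1% DMSO final for 24 h, then [3H]-hypoxanthine 18-24 h. IC50 taken from sigmoidal curves; ratio is T9/94 IC50 over TM4 IC50.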

Plasmodium falciparum [11] = assay: as §1; type: functional, organism-based; procedure, shortened: as §2; remark: listed apart in the source

T1 sequence (P13922 whole entry, looked up, stated change not applied): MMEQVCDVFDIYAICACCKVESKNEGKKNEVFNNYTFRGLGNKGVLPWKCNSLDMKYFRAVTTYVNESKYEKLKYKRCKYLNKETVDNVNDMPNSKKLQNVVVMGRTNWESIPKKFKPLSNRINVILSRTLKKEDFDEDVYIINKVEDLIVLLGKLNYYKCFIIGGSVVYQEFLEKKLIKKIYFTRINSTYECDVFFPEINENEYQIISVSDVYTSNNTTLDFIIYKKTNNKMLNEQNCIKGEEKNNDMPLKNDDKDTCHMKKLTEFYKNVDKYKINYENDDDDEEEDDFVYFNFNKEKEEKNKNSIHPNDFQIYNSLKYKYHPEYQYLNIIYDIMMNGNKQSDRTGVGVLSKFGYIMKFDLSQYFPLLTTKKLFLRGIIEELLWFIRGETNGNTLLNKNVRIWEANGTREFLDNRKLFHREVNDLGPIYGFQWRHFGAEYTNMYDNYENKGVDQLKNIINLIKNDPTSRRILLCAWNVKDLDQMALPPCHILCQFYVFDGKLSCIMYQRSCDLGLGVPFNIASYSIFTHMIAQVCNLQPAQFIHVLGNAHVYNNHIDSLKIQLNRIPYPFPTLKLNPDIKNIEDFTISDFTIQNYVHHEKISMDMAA
Chain of Bifunctional dihydrofolate reductase-thymidylate synthase (Plasmodium falciparum K1) (P13922 whole entry, looked up): as the sequence (P13922 whole entry, looked up, stated change not applied) above

CC1(C)N=C(N)N=C(N)N1c1ccccc1
Ki [1]: 1380 nM | Relative activity [2]: 1.05 | IC50 (Plasmodium falciparum [3]): 546 nM | IC50 (Plasmodium falciparum [4]): 445 nM | Relative activity [5]: 13 | IC50 ratio [6]: 0.82 | Ratio [7]: 69

CC1(C)N=C(N)N=C(N)N1c1ccc(Br)cc1
Ki [1]: 1950 nM | Relative activity [2]: 1.5 | IC50 (Plasmodium falciparum [3]): 31 nM | IC50 (Plasmodium falciparum [4]): 2760 nM | Relative activity [5]: 0.7 | IC50 ratio [6]: 89 | Ratio [7]: 1770

CCC1N=C(N)N=C(N)N1c1ccc(Br)cc1 (stereo unspecified)
Ki [1]: 202 nM | Relative activity [2]: 0.15 | IC50 (Plasmodium falciparum [3]): 132 nM | IC50 (Plasmodium falciparum [4]): 220 nM | Relative activity [5]: 1.8 | IC50 ratio [6]: 3.24 | Ratio [7]: 37

CC1(C)N=C(N)N=C(N)N1c1cccc(Cl)c1
IC50 (Plasmodium falciparum [3]): 60 nM | IC50 (Plasmodium falciparum [4]): 298 nM

CCC1N=C(N)N=C(N)N1c1ccc(Cl)cc1 (stereo unspecified)
Ki [1]: 189 nM | Relative activity [2]: 0.14 | IC50 (Plasmodium falciparum [3]): 40 nM | IC50 (Plasmodium falciparum [4]): 486 nM | Relative activity [5]: 2.4 | IC50 ratio [6]: 12.2 | Ratio [7]: 52

Cc1ccc(N2C(N)=NC(N)=NC2c2ccccc2)cc1 (stereo unspecified)
Ki [8]: 170 nM | Relative activity [2]: 0.13 | IC50 (Plasmodium falciparum [3]): 136 nM | IC50 (Plasmodium falciparum [4]): 39 nM | Relative activity [5]: 5.1 | IC50 ratio [6]: 0.29 | Ratio [7]: 22

NC1=NC(c2ccccc2)N(c2cccc(Cl)c2)C(N)=N1 (stereo unspecified)
Ki [8]: 10 nM | Relative activity [2]: 0.008 | IC50 (Plasmodium falciparum [3]): 455 nM | IC50 (Plasmodium falciparum [4]): 24 nM | Relative activity [5]: 7.8 | IC50 ratio [6]: 0.05 | Ratio [7]: 0.9

Cc1ccc(N2C(N)=NC(N)=NC2C)cc1 (stereo unspecified)
Ki [1]: 185 nM | Relative activity [2]: 0.14 | IC50 (Plasmodium falciparum [3]): 462 nM | IC50 (Plasmodium falciparum [4]): 464 nM | Relative activity [5]: 15 | IC50 ratio [6]: 1 | Ratio [7]: 7.9

CC(C)C1N=C(N)N=C(N)N1c1ccc(Cl)cc1 (stereo unspecified)
Ki [1]: 1540 nM | Relative activity [2]: 1.2 | IC50 (Plasmodium falciparum [3]): 2910 nM | IC50 (Plasmodium falciparum [4]): 2820 nM | Relative activity [5]: 40.3 | IC50 ratio [6]: 0.97 | Ratio [7]: 25

Cc1ccc(N2C(N)=NC(N)=NC2C(C)C)cc1 (stereo unspecified)
Ki [1]: 1460 nM | Relative activity [2]: 1.11 | IC50 (Plasmodium falciparum [3]): 8220 nM | IC50 (Plasmodium falciparum [4]): 3450 nM | Relative activity [5]: 111 | IC50 ratio [6]: 0.42 | Ratio [7]: 8.7

CC(C)C1N=C(N)N=C(N)N1c1ccc(Br)cc1 (stereo unspecified)
Ki [1]: 1200 nM | Relative activity [2]: 0.9 | IC50 (Plasmodium falciparum [3]): 638 nM | IC50 (Plasmodium falciparum [4]): 725 nM | Relative activity [5]: 20 | IC50 ratio [6]: 1.14 | Ratio [7]: 40

CC1(C)N=C(N)N=C(N)N1c1ccc(Cl)c(Cl)c1 [CHLORCYCLOGUANIL]
Ki [1]: 131 nM | Relative activity [2]: 0.1 | IC50 (Plasmodium falciparum [3]): 4 nM | IC50 (Plasmodium falciparum [9]): 307 nM | Relative activity [5]: 0.73 | IC50 ratio [6]: 76.8 | Ratio [7]: 119

NC1=NCN(c2ccc(F)cc2)C(N)=N1
Ki [1]: 469 nM | Relative activity [2]: 0.4 | IC50 (Plasmodium falciparum [3]): 9660 nM | IC50 (Plasmodium falciparum [4]): 312 nM | Relative activity [5]: 180 | IC50 ratio [6]: 0.03 | Ratio [7]: 1.7

NC1=NC(c2ccccc2)N(c2ccc(Cl)c(Cl)c2)C(N)=N1 (stereo unspecified)
IC50 (Plasmodium falciparum [3]): 40 nM | IC50 (Plasmodium falciparum [4]): 29 nM

CC1N=C(N)N=C(N)N1c1ccc(Cl)cc1 (stereo unspecified)
Ki [1]: 127 nM | Relative activity [2]: 0.09 | IC50 (Plasmodium falciparum [3]): 348 nM | IC50 (Plasmodium falciparum [4]): 347 nM | Relative activity [5]: 2.7 | IC50 ratio [6]: 1 | Ratio [7]: 31

CCCC1N=C(N)N=C(N)N1c1ccc(Br)cc1 (stereo unspecified)
Ki [8]: 127 nM | Relative activity [2]: 0.1 | IC50 (Plasmodium falciparum [3]): 63 nM | IC50 (Plasmodium falciparum [4]): 250 nM | Relative activity [5]: 1.7 | IC50 ratio [6]: 3.97 | Ratio [7]: 49

NC1=NCN(c2ccc(Cl)cc2)C(N)=N1
Ki [8]: 646 nM | Relative activity [2]: 0.5 | IC50 (Plasmodium falciparum [3]): 952 nM | IC50 (Plasmodium falciparum [4]): 313 nM | Relative activity [5]: 16 | IC50 ratio [6]: 0.33 | Ratio [7]: 26

Cc1ccc(N2C(N)=NC(N)=NC2(C)C)cc1
IC50 (Plasmodium falciparum [3]): 65 nM | IC50 (Plasmodium falciparum [4]): 3620 nM

CCCC1N=C(N)N=C(N)N1c1ccc(Cl)cc1 (stereo unspecified)
Ki [8]: 107 nM | Relative activity [2]: 0.08 | IC50 (Plasmodium falciparum [3]): 65 nM | IC50 (Plasmodium falciparum [4]): 365 nM | Relative activity [5]: 3.1 | IC50 ratio [6]: 5.62 | Ratio [7]: 23

NC1=NC(c2ccccc2)N(c2ccc(Cl)cc2)C(N)=N1 (stereo unspecified)
Ki [8]: 49 nM | Relative activity [2]: 0.04 | IC50 (Plasmodium falciparum [3]): 27 nM | IC50 (Plasmodium falciparum [4]): 44 nM | Relative activity [5]: 3

NC1=NCN(c2ccccc2)C(N)=N1
Ki [1]: 585 nM | Relative activity [2]: 0.4 | IC50 (Plasmodium falciparum [3]): 11600 nM | IC50 (Plasmodium falciparum [4]): 356 nM | Relative activity [5]: 220 | IC50 ratio [6]: 0.03 | Ratio [7]: 1.8

CCCC1N=C(N)N=C(N)N1c1ccc(C)cc1 (stereo unspecified)
Ki [1]: 188 nM | Relative activity [2]: 0.14 | IC50 (Plasmodium falciparum [3]): 167 nM | IC50 (Plasmodium falciparum [4]): 152 nM | Relative activity [5]: 9.1 | IC50 ratio [6]: 0.91 | Ratio [7]: 14

CCC1N=C(N)N=C(N)N1c1ccc(C)cc1 (stereo unspecified)
Ki [1]: 128 nM | Relative activity [2]: 0.1 | IC50 (Plasmodium falciparum [3]): 273 nM | IC50 (Plasmodium falciparum [4]): 517 nM | Relative activity [5]: 3.9 | IC50 ratio [6]: 1.89 | Ratio [7]: 22

CC(C)(C)C1N=C(N)N=C(N)N1c1ccc(Cl)cc1 (stereo unspecified)
Ki [1]: 82700 nM | Relative activity [2]: 63 | IC50 (Plasmodium falciparum [3]): 2910 nM | IC50 (Plasmodium falciparum [4]): 2820 nM

CCCCC1N=C(N)N=C(N)N1c1ccc(Cl)cc1 (stereo unspecified)
Ki [8]: 167 nM | Relative activity [2]: 0.1 | IC50 (Plasmodium falciparum [3]): 111 nM | IC50 (Plasmodium falciparum [4]): 250 nM | Relative activity [5]: 2.5 | IC50 ratio [10]: 2.25 | Ratio [7]: 45

CC1N=C(N)N=C(N)N1c1ccc(Br)cc1 (stereo unspecified)
Ki [1]: 202 nM | Relative activity [2]: 0.15 | IC50 (Plasmodium falciparum [3]): 132 nM | IC50 (Plasmodium falciparum [4]): 277 nM | Relative activity [5]: 3.8 | IC50 ratio [6]: 2.1 | Ratio [7]: 35

CC1(C)N=C(N)N=C(N)N1c1ccc(Cl)cc1 [CYCLOGUANIL]
Ki [1]: 1310 nM | Relative activity [2]: 1 | IC50 (Plasmodium falciparum [11]): 40 nM | IC50 (Plasmodium falciparum [4]): 2430 nM | Relative activity [5]: 1 | IC50 ratio [6]: 60.8 | Ratio [7]: 876

CC1N=C(N)N=C(N)N1c1cccc(Cl)c1 (stereo unspecified)
IC50 (Plasmodium falciparum [4]): 28 nM

CC1N=C(N)N=C(N)N1c1ccc(Cl)c(Cl)c1 (stereo unspecified)
Ki [1]: 17.8 nM | Relative activity [2]: 0.014 | IC50 (Plasmodium falciparum [3]): 35 nM | IC50 (Plasmodium falciparum [4]): 19 nM | Relative activity [5]: 0.9 | IC50 ratio [6]: 0.54 | Ratio [7]: 12.7

CC1(C)N=C(N)N=C(N)N1c1ccc(F)cc1
Ki [1]: 1630 nM | Relative activity [2]: 1.2 | IC50 (Plasmodium falciparum [3]): 294 nM | IC50 (Plasmodium falciparum [4]): 1000 nM | Relative activity [5]: 3 | IC50 ratio [6]: 3.4 | Ratio [7]: 355

NC1=NC(c2ccccc2)N(c2ccc(Br)cc2)C(N)=N1 (stereo unspecified)
Ki [8]: 90 nM | Relative activity [2]: 0.07 | IC50 (Plasmodium falciparum [3]): 47 nM | IC50 (Plasmodium falciparum [4]): 180 nM | Relative activity [5]: 1.9 | IC50 ratio [6]: 3.86 | Ratio [7]: 31
